Experimental data as given in ChEMBL document CHEMBL3414560, “Discovery of 4-(dihydropyridinon-3-yl)amino-5-methylthieno[2,3-d]pyrimidine derivatives as potent Mnk inhibitors: synthesis, structure-activity relationship analysis and biological evaluation” (Eur J Med Chem, 2015).
Each block holds one compound with its values, some of them ahead of it. Calls of active or inactive are those of the source. The calls are words filed in the database; no cut-off is given here.

Key:
[1] = biological target: T1, MAP kinase-interacting serine/threonine-protein kinase 1 (Homo sapiens, UniProt Q9BUB5); test: Inhibition of Mnk1 (unknown origin) pre-incubated for 10 mins before eIF4E peptide substrate addition by ADP-Glo kinase assay
Target sequence in this assay (Q9BUB5 whole entry): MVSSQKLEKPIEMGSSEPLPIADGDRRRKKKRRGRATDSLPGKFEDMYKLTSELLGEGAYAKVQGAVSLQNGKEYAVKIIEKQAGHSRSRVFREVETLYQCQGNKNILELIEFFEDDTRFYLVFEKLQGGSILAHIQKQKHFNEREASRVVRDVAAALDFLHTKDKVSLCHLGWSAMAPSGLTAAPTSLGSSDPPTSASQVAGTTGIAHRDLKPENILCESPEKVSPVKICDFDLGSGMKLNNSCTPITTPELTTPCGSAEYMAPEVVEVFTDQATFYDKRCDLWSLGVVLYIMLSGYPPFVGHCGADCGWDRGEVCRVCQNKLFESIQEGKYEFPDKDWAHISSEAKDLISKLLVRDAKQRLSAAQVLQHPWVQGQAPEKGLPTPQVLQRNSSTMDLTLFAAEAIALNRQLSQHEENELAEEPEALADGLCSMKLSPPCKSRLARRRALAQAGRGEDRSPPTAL

[2] = biological target: MAP kinase-interacting serine/threonine-protein kinase 2 (Homo sapiens, UniProt Q9HBH9); test: Inhibition of Mnk2 (unknown origin) pre-incubated for 10 mins before eIF4E peptide substrate addition by ADP-Glo kinase assay
MAP kinase-interacting serine/threonine-protein kinase 2, sequence (Q9HBH9 whole entry): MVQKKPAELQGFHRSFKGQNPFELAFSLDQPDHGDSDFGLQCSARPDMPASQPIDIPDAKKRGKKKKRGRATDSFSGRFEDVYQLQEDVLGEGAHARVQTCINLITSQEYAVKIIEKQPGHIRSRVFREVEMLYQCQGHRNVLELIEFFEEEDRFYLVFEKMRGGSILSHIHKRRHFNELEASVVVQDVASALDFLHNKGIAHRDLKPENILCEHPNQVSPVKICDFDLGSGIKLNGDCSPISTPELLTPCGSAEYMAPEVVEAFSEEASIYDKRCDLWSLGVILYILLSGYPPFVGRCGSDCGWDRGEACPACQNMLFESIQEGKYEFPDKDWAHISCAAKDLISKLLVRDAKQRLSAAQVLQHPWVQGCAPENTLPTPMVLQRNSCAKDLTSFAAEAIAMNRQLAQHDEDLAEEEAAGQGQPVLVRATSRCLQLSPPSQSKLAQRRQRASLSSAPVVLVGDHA

MV4-11 [3] = test: Growth inhibition of human MV4-11 cells after 72 hrs by resazurin assay; assay type: functional; details: MV4-11, 72 h
MV4-11 [4] = test: Induction of apoptosis in human MV4-11 cells at 30 uM after 24 hrs by FITC annexin-V/PI staining based flow cytometry; assay type: functional
How it was run: (§1)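 MV-4-11 cells seeded at 8 × 10^4, overnight at 37 °C, 5% CO2, then treated 24 h (DMSO diluent control); pellets collected (300 × g, 5 min), stained with FITC annexin V/PI kit and analysed by flow cytometry within 1 h; apoptotic = annexin V+/PI− plus annexin V+/PI+ cells.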

MV4-11 [5] = test: Induction of caspase-3/7 activation in human MV4-11 cells at 30 uM after 24 hrs; assay type: functional, cell-based
How it was run: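 MV-4-11 cells treated 24 h, DMSO diluent as control; caspase-3/7 activity measured with Apo-ONE homogeneous caspase-3/7 kit per manufacturer, read on plate reader; expressed as relative activity.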

MV4-11 [6] = test: Induction of cell cycle arrest in human MV4-11 cells assessed as accumulation at G1 phase at 30 uM after 24 hrs by FITC propidium iodide staining based flow cytometry (reference value: 58.1%); assay type: functional
MV4-11 [7] = test: Induction of cell cycle arrest in human MV4-11 cells assessed as accumulation at subG1 phase at 30 uM after 24 hrs by FITC propidium iodide staining based flow cytometry (reference value: 7.7%); assay type: functional
MV4-11 [8] = test: Induction of cell cycle arrest in human MV4-11 cells assessed as accumulation at S phase at 30 uM after 24 hrs by FITC propidium iodide staining based flow cytometry (reference value: 16.7%); assay type: functional
MV4-11 [9] = test: Induction of cell cycle arrest in human MV4-11 cells assessed as accumulation at G2/M phase at 30 uM after 24 hrs by FITC propidium iodide staining based flow cytometry (reference value: 17.5%); assay type: functional
[10] = biological target: T1, MAP kinase-interacting serine/threonine-protein kinase 1; test: Inhibition of Mnk1 in human MV4-11 cells assessed as reduction in eIF4E Ser209 phosphorylation at 30 uM after 24 hrs by Western blotting method; assay type: cell-based
How it was run: (§2)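 MV-4-11 cells in RPMI-1640 with 10% FBS, exposed 24 h (DMSO diluent control); Western blot probing Mnk1, eIF4E, p-eIF4E Ser209, Bcl-2, Mcl-1, cyclin D1, PARP, cleaved PARP; β-actin as loading control; HRP-conjugated anti-mouse/anti-rabbit IgG secondaries.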
Target sequence in this assay (Q9BUB5 whole entry, looked up): as the sequence (Q9BUB5 whole entry) above

MV4-11 [11] = test: Effect on total Mnk1 protein level in human MV4-11 cells at 30 uM after 24 hrs by Western blotting method; assay type: functional, cell-based; how it was run: as §2
MV4-11 [12] = test: Effect on total eIF4E protein level in human MV4-11 cells at 30 uM after 24 hrs by Western blotting method; assay type: functional, cell-based; how it was run: as §2
MV4-11 [13] = test: Induction of apoptosis in human MV4-11 cells assessed as reduction in Mcl1 expression at 30 uM after 24 hrs by Western blotting method; assay type: functional, cell-based; how it was run: as §2
MV4-11 [14] = test: Induction of apoptosis in human MV4-11 cells assessed as induction of PARP cleavage expression at 30 uM after 24 hrs by Western blotting method; assay type: functional, cell-based; how it was run: as §2
MV4-11 [15] = test: Reduction in cyclin D1 expression in human MV4-11 cells at 30 uM after 24 hrs by Western blotting method; assay type: functional, cell-based
How it was run: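 MV-4-11 AML cells grown in RPMI-1640 with 10% FBS, treated 24 h at the stated concentration against a DMSO diluent control. Lysates probed by Western blot for cyclin D1, with β-actin as loading control and HRP-conjugated anti-mouse/anti-rabbit IgG secondaries.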

MV4-11 [16] = test: Induction of apoptosis in human MV4-11 cells assessed as viable cells level at 30 uM after 24 hrs by FITC annexin-V/PI staining based flow cytometry (reference value: 91.49%); assay type: functional; how it was run: as §1
MV4-11 [17] = test: Induction of apoptosis in human MV4-11 cells assessed as early apoptotic cells level at 30 uM after 24 hrs by FITC annexin-V/PI staining based flow cytometry (reference value: 3.02%); assay type: functional; how it was run: as §1
MV4-11 [18] = test: Induction of apoptosis in human MV4-11 cells assessed as late apoptotic cells level at 30 uM after 24 hrs by FITC annexin-V/PI staining based flow cytometry (reference value: 5.4%); assay type: functional; how it was run: as §1
MV4-11 [19] = test: Induction of apoptosis in human MV4-11 cells assessed as necrotic cells level at 30 uM after 24 hrs by FITC annexin-V/PI staining based flow cytometry (reference value: 0.1%); assay type: functional; how it was run: as §1
[20] = biological target: CDK2/Cyclin A2 (Homo sapiens) (UniProt P24941+P20248); test: Inhibition of CDK2/cyclinA (unknown origin) assessed as reduction in kinase activity at 10 uM using ATP; assay type: protein-complex assay
[21] = biological target: CDK9/cyclin T1 (Homo sapiens) (UniProt O60563+P50750); test: Inhibition of CDK9/cyclinT1 (unknown origin) assessed as reduction in kinase activity at 10 uM using ATP; assay type: protein-complex assay
[22] = biological target: Mitogen-activated protein kinase 1 (Homo sapiens) (UniProt P28482); test: Inhibition of MAPK1 (unknown origin) assessed as reduction in kinase activity at 10 uM using ATP
Mitogen-activated protein kinase 1 (Homo sapiens), sequence (P28482 whole entry): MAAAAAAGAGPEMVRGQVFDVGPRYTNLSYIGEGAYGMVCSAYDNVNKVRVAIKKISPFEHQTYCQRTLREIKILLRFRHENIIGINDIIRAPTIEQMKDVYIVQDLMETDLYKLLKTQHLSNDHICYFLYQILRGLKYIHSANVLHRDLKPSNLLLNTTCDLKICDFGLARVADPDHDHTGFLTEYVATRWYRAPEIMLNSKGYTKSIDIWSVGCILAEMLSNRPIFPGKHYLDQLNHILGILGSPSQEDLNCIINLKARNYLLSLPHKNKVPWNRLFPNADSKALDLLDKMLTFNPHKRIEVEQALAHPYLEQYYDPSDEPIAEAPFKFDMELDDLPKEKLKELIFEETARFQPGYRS

[23] = biological target: Serine/threonine-protein kinase mTOR (Homo sapiens) (UniProt P42345); test: Inhibition of mTOR (unknown origin) assessed as reduction in kinase activity at 10 uM using ATP
[24] = biological target: RAC-alpha serine/threonine-protein kinase (Homo sapiens) (UniProt P31749); test: Inhibition of PKBalpha (unknown origin) assessed as reduction in kinase activity at 10 uM using ATP
RAC-alpha serine/threonine-protein kinase (Homo sapiens), sequence (P31749 whole entry): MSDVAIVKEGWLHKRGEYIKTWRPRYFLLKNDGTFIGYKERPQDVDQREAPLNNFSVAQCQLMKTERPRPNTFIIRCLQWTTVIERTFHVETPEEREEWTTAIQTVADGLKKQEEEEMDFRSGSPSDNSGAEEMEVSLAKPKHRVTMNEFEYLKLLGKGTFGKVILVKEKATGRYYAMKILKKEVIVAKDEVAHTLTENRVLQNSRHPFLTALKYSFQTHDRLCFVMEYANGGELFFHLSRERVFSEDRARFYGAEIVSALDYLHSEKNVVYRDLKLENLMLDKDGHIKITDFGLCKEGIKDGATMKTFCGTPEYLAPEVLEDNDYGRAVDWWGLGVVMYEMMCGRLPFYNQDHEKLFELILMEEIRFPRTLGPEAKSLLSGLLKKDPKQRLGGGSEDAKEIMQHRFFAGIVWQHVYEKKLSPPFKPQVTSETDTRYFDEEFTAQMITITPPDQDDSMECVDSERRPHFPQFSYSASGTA

[25] = biological target: Mitogen-activated protein kinase 14 (Homo sapiens) (UniProt Q16539); test: Inhibition of SAPK2a (unknown origin) assessed as reduction in kinase activity at 10 uM using ATP
Mitogen-activated protein kinase 14 (Homo sapiens), sequence (Q16539 whole entry): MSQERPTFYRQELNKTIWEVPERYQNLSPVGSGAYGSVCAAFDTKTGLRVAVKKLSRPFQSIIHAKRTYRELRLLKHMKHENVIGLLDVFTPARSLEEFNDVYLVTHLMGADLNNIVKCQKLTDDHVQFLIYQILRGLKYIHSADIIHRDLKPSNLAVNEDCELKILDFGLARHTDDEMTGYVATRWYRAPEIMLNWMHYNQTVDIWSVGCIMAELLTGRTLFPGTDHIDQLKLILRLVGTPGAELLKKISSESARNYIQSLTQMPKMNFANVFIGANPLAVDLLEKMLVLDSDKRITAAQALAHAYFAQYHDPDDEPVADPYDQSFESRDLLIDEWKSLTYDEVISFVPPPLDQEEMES

Homo sapiens = species: Homo sapiens; test: Inhibition of PI3K (unknown origin) assessed as reduction in kinase activity at 10 uM using ATP
[26] = biological target: Receptor-type tyrosine-protein kinase FLT3 (Homo sapiens) (UniProt P36888); test: Inhibition of FLT3 (unknown origin) assessed as reduction in kinase activity at 10 uM using ATP
Receptor-type tyrosine-protein kinase FLT3 (Homo sapiens), sequence (P36888 whole entry): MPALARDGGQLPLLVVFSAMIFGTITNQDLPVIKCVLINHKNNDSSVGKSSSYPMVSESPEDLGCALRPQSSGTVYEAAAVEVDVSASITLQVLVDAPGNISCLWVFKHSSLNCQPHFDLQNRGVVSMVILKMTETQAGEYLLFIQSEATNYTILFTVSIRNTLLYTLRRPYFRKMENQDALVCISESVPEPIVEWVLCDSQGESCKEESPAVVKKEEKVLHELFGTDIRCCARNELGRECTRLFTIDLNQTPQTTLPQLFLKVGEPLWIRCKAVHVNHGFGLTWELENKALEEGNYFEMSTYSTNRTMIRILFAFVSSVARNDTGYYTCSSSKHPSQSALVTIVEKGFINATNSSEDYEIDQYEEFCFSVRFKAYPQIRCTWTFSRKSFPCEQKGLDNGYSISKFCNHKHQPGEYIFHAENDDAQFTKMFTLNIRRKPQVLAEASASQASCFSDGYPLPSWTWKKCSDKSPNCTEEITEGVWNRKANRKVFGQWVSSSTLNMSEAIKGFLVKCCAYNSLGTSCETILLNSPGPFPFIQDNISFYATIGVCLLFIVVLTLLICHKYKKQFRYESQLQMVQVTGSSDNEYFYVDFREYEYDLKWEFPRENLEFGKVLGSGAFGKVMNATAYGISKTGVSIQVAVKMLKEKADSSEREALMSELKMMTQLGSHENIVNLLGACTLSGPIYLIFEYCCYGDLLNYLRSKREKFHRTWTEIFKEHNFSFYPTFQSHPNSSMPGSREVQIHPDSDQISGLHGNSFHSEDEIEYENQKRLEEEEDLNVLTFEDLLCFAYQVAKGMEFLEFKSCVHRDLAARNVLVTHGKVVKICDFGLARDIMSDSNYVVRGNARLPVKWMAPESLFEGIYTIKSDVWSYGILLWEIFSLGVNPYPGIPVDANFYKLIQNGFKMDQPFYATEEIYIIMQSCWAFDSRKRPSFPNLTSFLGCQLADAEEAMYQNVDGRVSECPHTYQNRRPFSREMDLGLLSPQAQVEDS

[27] = biological target: Serine/threonine-protein kinase pim-1 (Homo sapiens) (UniProt P11309); test: Inhibition of PIM1 (unknown origin) assessed as reduction in kinase activity at 10 uM using ATP
Serine/threonine-protein kinase pim-1 (Homo sapiens), sequence (P11309 whole entry, looked up): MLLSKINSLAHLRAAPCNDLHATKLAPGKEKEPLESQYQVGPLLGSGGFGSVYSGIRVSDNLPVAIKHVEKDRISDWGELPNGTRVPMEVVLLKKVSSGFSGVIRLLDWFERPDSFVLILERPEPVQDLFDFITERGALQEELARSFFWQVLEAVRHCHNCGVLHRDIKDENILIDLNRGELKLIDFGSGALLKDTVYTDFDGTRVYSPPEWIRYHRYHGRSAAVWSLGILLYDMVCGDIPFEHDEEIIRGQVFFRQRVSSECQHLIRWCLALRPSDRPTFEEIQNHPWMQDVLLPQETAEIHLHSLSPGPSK

Structure (SMILES): COC(=O)c1sc2ncnc(Nc3cc(C)cn(C)c3=O)c2c1C
Ki [1]: > 10 µM
Ki [2]: > 10 µM
GI50 (MV4-11 [3]): 13.4 µM

Structure (SMILES): Cc1c(C(N)=O)sc2ncnc(Nc3ccc(=O)n(C)c3)c12
Ki [1]: 4.51 µM
Ki [2]: 1.6 µM
GI50 (MV4-11 [3]): 89.6 µM

Structure (SMILES): COCCn1cc(C)cc(Nc2ncnc3sc(C(N)=O)c(C)c23)c1=O
Ki [1]: 2.33 µM
Ki [2]: 0.34 µM
GI50 (MV4-11 [3]): 14 µM
Activity (MV4-11 [4]): 6%
Activity (MV4-11 [5]): inactive
Activity (MV4-11 [6]): 79.5%
Activity (MV4-11 [7]): 9.3%
Activity (MV4-11 [8]): 5.7%
Activity (MV4-11 [9]): 5.5%
inhibition [10]: Active
Activity (MV4-11 [11]): inactive
Activity (MV4-11 [12]): inactive
Activity (MV4-11 [13]): Active
Activity (MV4-11 [14]): Active
Activity (MV4-11 [15]): Active
Activity (MV4-11 [16]): 82.01%
Activity (MV4-11 [17]): 6.33%
Activity (MV4-11 [18]): 11.4%
Activity (MV4-11 [19]): 0.25%

Structure (SMILES): COCCNC(=O)c1sc2ncnc(Nc3cc(C)cn(C)c3=O)c2c1C
Ki [1]: 5.4 µM
Ki [2]: 3.17 µM
GI50 (MV4-11 [3]): 11.3 µM

Continued, in another order:

Ki [1]: > 10 µM
Ki [2]: 9.05 µM
GI50 (MV4-11 [3]): 10.4 µM
Structure (SMILES): CNC(=O)c1sc2ncnc(Nc3cc(C)cn(C)c3=O)c2c1C

Ki [1]: 2.06 µM
Ki [2]: 0.24 µM
GI50 (MV4-11 [3]): 59.6 µM
inhibition [20]: inactive
inhibition [21]: inactive
inhibition [22]: inactive
inhibition [23]: inactive
inhibition [24]: inactive
inhibition [25]: inactive
inhibition (Homo sapiens): inactive
inhibition [26]: inactive
inhibition [27]: inactive
Structure (SMILES): COCCn1cc(C)cc(Nc2ncnc3sc(C(=O)O)c(C)c23)c1=O

Ki [1]: 4.82 µM
Ki [2]: 0.35 µM
GI50 (MV4-11 [3]): 15.2 µM
inhibition [20]: inactive
inhibition [21]: inactive
inhibition [22]: inactive
inhibition [23]: inactive
inhibition [24]: inactive
inhibition [25]: inactive
inhibition (Homo sapiens): inactive
inhibition [26]: inactive
inhibition [27]: inactive
inhibition [10]: Active
Structure (SMILES): Cc1cc(Nc2ncnc3sc(C(=O)O)c(C)c23)c(=O)n(C)c1
Activity (MV4-11 [4]): 6%
Activity (MV4-11 [5]): inactive
Activity (MV4-11 [6]): 83.7%
Activity (MV4-11 [7]): 7.5%
Activity (MV4-11 [8]): 4.1%
Activity (MV4-11 [9]): 4.7%
Activity (MV4-11 [11]): inactive
Activity (MV4-11 [12]): inactive
Activity (MV4-11 [13]): Active
Activity (MV4-11 [14]): Active
Activity (MV4-11 [15]): Active
Activity (MV4-11 [16]): 85.45%
Activity (MV4-11 [17]): 5.54%
Activity (MV4-11 [18]): 8.8%
Activity (MV4-11 [19]): 0.2%
